ChEMBL document CHEMBL1811838, “Antimalarial activity of natural and synthetic prodiginines” (J Med Chem, 2011)

Legend:
Plasmodium falciparum [1] = experiment: Antimalarial activity Plasmodium falciparum D6 after 72 hrs by SYBR Green I based fluorescence assay; format: functional, organism-based; conditions: D6, 72 h
How it was run: (§1)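 P. falciparum (D6 pansensitive; Dd2 MDR) cultured under standard conditions and grown 72 h with varying compound concentrations, chloroquine positive control or no drug, each condition in quadruplicate. Growth measured by SYBR Green I fluorescence with minor modifications; IC50 = concentration inhibiting growth by 50%.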

Plasmodium falciparum [2] = experiment: Antimalarial activity multidrug-resistant Plasmodium falciparum Dd2 after 72 hrs by SYBR Green I based fluorescence assay; format: functional, organism-based; conditions: Dd2, 72 h; how it was run: as §1
[3] = Toxicity in C57BL/6J mouse splenic lymphocytes after 72 hrs by Alamar blue Assay; format: cell-based; conditions: splenic lymphocyte
How it was run: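 Splenic lymphocytes from C57BL/6J mice washed, then stimulated with 1 μg/mL concanavalin A in RPMI/10% FBS with 50 μM β-mercaptoethanol. Seeded at 2 × 10^5 cells/well with serially diluted compound for 72 h at 37 °C, 5% CO2. Resazurin added (final 10 μM) for another 24 h; fluorescence read at ex 560/em 590 nm.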

| SMILES | IC50 (Plasmodium falciparum [1]) [nM] | IC50 (Plasmodium falciparum [2]) [nM] | IC50 [3] [nM] |
| --- | --- | --- | --- |
| COC1=CC(c2ccc[nH]2)=N/C1=C\c1[nH]ccc1Cc1ccc(OC)cc1 | 170 | 156 | < 125 |
| COC1=CC(c2cccs2)=N/C1=C\c1[nH]c(C)cc1C | > 25000 | > 25000 | 3530 |
| COC1=CC(c2ccc[nH]2)=N/C1=C\c1[nH]c(Cc2cccc(F)c2)cc1Cc1cccc(F)c1 | 5.1 | 6.7 | < 125 |
| CCCCCCCCc1cc(CCCCCCC)[nH]c1/C=C1\N=C(c2ccc[nH]2)C=C1OC | 6.2 | 2.9 | 3910 |
| COC1=CC(c2ccc[nH]2)=N/C1=C\c1[nH]ccc1CC(C)C | 460 | 230 | < 125 |
| CCCCCCCc1cc(Cc2ccc(Cl)cc2)c(/C=C2\N=C(c3ccc[nH]3)C=C2OC)[nH]1 | 2.8 | 2.2 | < 125 |
| CCCCCCc1ccc(/C=C2\N=C(c3ccc[nH]3)C=C2OC)[nH]1 | 375 | 450 | < 125 |
| COC1=CC(c2ccc[nH]2)=N/C1=C\c1[nH]ccc1Cc1ccc2ccccc2c1 | 56 | – | – |
| COC1=CC(c2ccco2)=N/C1=C\c1[nH]c(C)cc1C | > 25000 | > 25000 | 3890 |
| CCCCCCCCc1cc(Cc2ccc(F)cc2)c(/C=C2\N=C(c3ccc[nH]3)C=C2OC)[nH]1 | 1.3 | 1.2 | < 125 |
| COC1=CC(c2ccccc2)=N/C1=C\c1[nH]c(C)cc1C | 19400 | 13600 | 7950 |
| CCCCCCc1cc[nH]c1/C=C1\N=C(c2ccc[nH]2)C=C1OC | 28 | 7 | < 125 |
| COC1=CC(c2ccc[nH]2)=N/C1=C\c1[nH]c(Cc2ccc(Br)cc2)cc1Cc1ccc(F)cc1 | 5.7 | 5.1 | < 125 |
| CCCCCCCCCCCc1ccc(/C=C2\N=C(c3ccco3)C=C2OC)[nH]1 | 2920 | 3810 | 980 |
| CCCCCCCc1cc(CCCCCC)c(/C=C2\N=C(c3ccc[nH]3)C=C2OC)[nH]1 | 2.1 | 1.2 | < 125 |
| CCCCCCCCc1cc(CCCCCC)[nH]c1/C=C1\N=C(c2ccc[nH]2)C=C1OC | 4.9 | 2 | < 125 |
| COC1=CC(c2ccc[nH]2)=N/C1=C\c1ccc(CCCCCCCCCCCN)[nH]1 | 1700 | – | – |
| CCCCCCCCCCc1cc[nH]c1/C=C1\N=C(c2ccc[nH]2)C=C1OC | 8 | 10 | < 125 |
| CCCCCCc1cc(Cc2ccc(Br)cc2)c(/C=C2\N=C(c3ccc[nH]3)C=C2OC)[nH]1 | – | 2.8 | < 125 |
| CCCCCCCCc1cc(Cc2ccc(Br)cc2)c(/C=C2\N=C(c3ccc[nH]3)C=C2OC)[nH]1 | 4 | 2.9 | < 125 |
| CCCCCCc1cc(Cc2ccc(F)cc2)c(/C=C2\N=C(c3ccc[nH]3)C=C2OC)[nH]1 | – | 0.9 | 1460 |
| CCCCCCCCCCCC1=N/C(=C\c2[nH]c(-c3cc4ccccc4[nH]3)cc2OC)C=C1 | 4060 | 6150 | 3410 |
| CCCCCCCCc1ccc(/C=C2\N=C(c3ccc[nH]3)C=C2OC)[nH]1 | 80 | 130 | < 125 |
| COC1=CC(c2ccc[nH]2)=N/C1=C\c1[nH]c(Cc2c(F)cccc2F)cc1Cc1c(F)cccc1F | 14.7 | 18.3 | < 125 |
| COC1=CC(c2ccc[nH]2)=N/C1=C\c1[nH]c(Cc2ccc(Br)cc2)cc1Cc1ccc(Cl)cc1 | 8.3 | 7.7 | < 125 |
| CCCCC1CCCCCCc2cc1c(/C=C1\N=C(c3ccc[nH]3)C=C1OC)[nH]2 (configuration not stated) [STREPTORUBIN B] | 7.8 | – | – |

| SMILES | IC50 (Plasmodium falciparum [1]) [nM] | IC50 (Plasmodium falciparum [2]) [nM] | IC50 [3] [nM] |
| --- | --- | --- | --- |
| CCCc1ccc(/C=C2\N=C(c3ccc[nH]3)C=C2OC)[nH]1 | 2300 | – | – |
| CCCCCCCCCCCC1=N/C(=C\c2[nH]c(-c3ccc[nH]3)cc2OC)C=C1 [UNDECYLPRODIGININE] | 7.7 | – | – |
| CCCCCCCCCCCCCCCCc1cc[nH]c1/C=C1\N=C(c2ccc[nH]2)C=C1OC | > 25000 | > 25000 | 3630 |
| CCCCCCCCCCCc1ccc(/C=C2\N=C(c3cccs3)C=C2OC)[nH]1 | 5940 | 7770 | 2120 |
| CCCCCCCCCCCCCCCCc1ccc(/C=C2\N=C(c3ccc[nH]3)C=C2OC)[nH]1 | 300 | 400 | < 125 |
| CCCCCCCCc1cc[nH]c1/C=C1\N=C(c2ccc[nH]2)C=C1OC | 4.6 | 1.8 | < 125 |
| COC1=CC(c2ccc[nH]2)=N/C1=C\c1[nH]c(Cc2ccc(F)cc2)cc1Cc1ccc(F)cc1 | 5.6 | 5.7 | < 125 |
| COC1=CC(c2ccc[nH]2)=N/C1=C\c1[nH]c(CCC2CCCCC2)cc1CCC1CCCCC1 | 5.3 | 3.5 | < 125 |
| CCCCc1ccc(/C=C2\N=C(c3ccc[nH]3)C=C2OC)[nH]1 | 1780 | 1590 | < 125 |
| COC1=CC(c2ccc[nH]2)=N/C1=C\c1[nH]c(Cc2ccc(Cl)cc2)cc1CCC1CCCCC1 | 3.9 | 2.9 | 1010 |
| CCCCc1cc[nH]c1/C=C1\N=C(c2ccc[nH]2)C=C1OC | 80 | 18 | < 125 |
| CCc1cc(Cc2ccc(Cl)cc2)c(/C=C2\N=C(c3ccc[nH]3)C=C2OC)[nH]1 | – | 6.2 | < 125 |
| COC1=CC(c2ccc[nH]2)=N/C1=C\c1[nH]c(Cc2ccc(F)cc2)cc1Cc1ccc(Cl)cc1 | – | 6.1 | < 125 |
| COC1=CC(c2ccc[nH]2)=N/C1=C\c1[nH]c(C)cc1C | 8900 | 8130 | < 125 |
| CCCCCCCCCCCC1=N/C(=C\c2[nH]c(-c3ccccc3)cc2OC)C=C1 | 10500 | 15800 | 3580 |
| CCCCCCCCc1cc(CCCCCCCC)c(/C=C2\N=C(c3ccc[nH]3)C=C2OC)[nH]1 | 92 | 129 | 31200 |
| CCN(CC)CCCC(C)Nc1ccnc2cc(Cl)ccc12 (configuration not stated) [CHLOROQUINE] | – | – | 16000 |
| COC1=CC(c2cc3ccccc3[nH]2)=N/C1=C\c1[nH]c(C)cc1C [OBATOCLAX] | 4250 | 4950 | < 125 |
| COC1=CC(c2ccc[nH]2)=N/C1=C\c1[nH]ccc1Cc1ccc(Br)cc1 | 90 | 108 | < 125 |
| COC1=CC(c2ccc[nH]2)=N/C1=C\c1[nH]c(Cc2ccc(Cl)cc2Cl)cc1Cc1ccc(Cl)cc1Cl | 12.6 | 11 | < 125 |
| CCCCCC1=C/C(=C/c2[nH]c(-c3ccc[nH]3)cc2OC)N=C1C [PRODIGIOSIN] | 8 | – | – |
| COC(=O)CCCc1cc[nH]c1/C=C1\N=C(c2ccc[nH]2)C=C1OC | 4500 | – | – |
| COC1=CC(c2ccc[nH]2)=N/C1=C\c1[nH]c(Cc2ccccc2Cl)cc1Cc1ccccc1Cl | 3.6 | 4.9 | < 125 |
| CCCCCCc1cc(CCCCCC)c(/C=C2\N=C(c3ccc[nH]3)C=C2OC)[nH]1 | 1.7 | 1.1 | < 125 |
| COC1=CC(c2ccc[nH]2)=N/C1=C\c1[nH]ccc1Cc1ccccc1 | – | 86 | < 125 |
